Assay outcomes (PubChem BioAssay)
This is a sample that favours compounds with a hit; in the whole collection about 2.3% have one here.
TRPC4 block: TRPC4 (mouse) channel inhibition. Q9QUQ5. HEK293 TRPC4beta/mu-opioid, DAMGO-evoked Fluo4 calcium flux; active compounds read low. B-score at 10 µM. actives 0.39% (n = 300,000). AID 2247;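 active = B-score over 3 SD under the library average, no early fluorescence shift, positive overall ratio signal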
Target sequence (Q9QUQ5 whole entry, looked up): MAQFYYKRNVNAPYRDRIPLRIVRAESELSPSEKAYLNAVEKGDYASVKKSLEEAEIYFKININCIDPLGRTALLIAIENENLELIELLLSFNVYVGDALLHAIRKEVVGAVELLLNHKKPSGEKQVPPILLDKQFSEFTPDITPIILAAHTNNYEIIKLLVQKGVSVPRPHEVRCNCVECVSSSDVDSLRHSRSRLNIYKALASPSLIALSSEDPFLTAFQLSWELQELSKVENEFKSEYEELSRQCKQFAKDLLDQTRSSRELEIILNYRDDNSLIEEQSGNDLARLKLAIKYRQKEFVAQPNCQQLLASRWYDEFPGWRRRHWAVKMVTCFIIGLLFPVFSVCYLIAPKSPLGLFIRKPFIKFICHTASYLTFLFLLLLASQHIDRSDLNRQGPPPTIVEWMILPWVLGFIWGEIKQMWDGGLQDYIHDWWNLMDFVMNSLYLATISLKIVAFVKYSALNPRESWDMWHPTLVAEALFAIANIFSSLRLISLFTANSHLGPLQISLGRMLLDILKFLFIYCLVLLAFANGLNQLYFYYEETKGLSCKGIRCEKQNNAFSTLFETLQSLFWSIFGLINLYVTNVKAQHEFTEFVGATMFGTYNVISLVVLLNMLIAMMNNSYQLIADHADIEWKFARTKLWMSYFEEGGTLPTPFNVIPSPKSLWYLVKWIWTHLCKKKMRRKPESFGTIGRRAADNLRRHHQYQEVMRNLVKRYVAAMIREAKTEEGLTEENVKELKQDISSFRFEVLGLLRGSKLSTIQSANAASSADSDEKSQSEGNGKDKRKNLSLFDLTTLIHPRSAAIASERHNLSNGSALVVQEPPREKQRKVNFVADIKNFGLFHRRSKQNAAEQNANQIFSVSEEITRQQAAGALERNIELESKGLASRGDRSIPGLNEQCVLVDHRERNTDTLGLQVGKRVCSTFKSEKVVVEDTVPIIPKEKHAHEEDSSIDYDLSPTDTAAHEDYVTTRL
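Assay system – HEK293 line stably carrying TRPC4beta and mu-opioid receptor · Doses – single dose · Detection – Fluo4 calcium-dye fluorescence, kinetic read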
TRPC6 act: activates the mouse TRPC6 cation channel; Q61143; HEK293-TRPC6 membrane potential dye fluorescence; active compounds read high; B-score at 10 µM; actives 0.13% (n = 310,000);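 active = B-score of the integrated fluorescence ratio above library mean plus 3 SD, and starting fluorescence ratio within library mean plus 5 SD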;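 note: higher score means more depolarization so channel activation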
TRPC6 inh: blocks the mouse TRPC6 cation channel; Q61143; HEK293-TRPC6, membrane potential dye, ACh-evoked depolarization; active compounds read low; B-score at 10 µM; actives 1.1% (n = 310,000);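 active = B-score under library mean minus 3 SD, initial fluorescence not abnormally high, positive integrated signal ratio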;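 note: B-score derived from integrated fluorescence ratio over the kinetic read; more negative B-score means stronger inhibition of depolarization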
TRPC4 PAM: allosterically enhances the mouse TRPC4 cation channel; Q9QUQ5; HEK293 TRPC4beta/mu-opioid, DAMGO EC20, Fluo-4 Ca2+ flux; active compounds read high; B-score at 10 µM; actives 0.42% (n = 310,000);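 active = B-score of calcium response area above 5 SD of library B-scores, with initial fluorescence ratio within 5 SD of library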;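 note: B-score of integrated fluorescence ratio over time as area under calcium response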
TRPC4 act: activators of mouse TRPC4 channel | actives 0.49% (n = 310,000) | AID 2237 | Q9QUQ5 | HEK293 TRPC4beta/mu-opioid, Fluo4 calcium fluorescence; active compounds read high | B-score at 10 µM;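 active = B-score above 5 SD of library B-scores, and initial fluorescence ratio not above library mean plus 5 SD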;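 note: positive B-score marks a calcium rise read as TRPC4 activation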
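Material: TRPC4beta and mu-opioid receptor HEK293 stable cells | Incubation: 45 min room-temperature Fluo4 loading, 110 s read | Detection: Kinetic Fluo4 calcium fluorescence | Measure: Integrated baseline-normalised fluorescence ratio, converted to per-well B score | Benchmarks: Low control buffer alone, high control maximal DAMGO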
TRPC4 sel inh 2: second selectivity test of TRPC6 inhibitors: effect on mouse TRPC4 | shares compounds with TRPC6 inh | HEK293 TRPC4/MOR, membrane potential dye fluorescence; channel activated by saturating DAMGO dose | inhibition, % at 10 µM | actives 42% (n = 920);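 active = compounds whose fluorescence signal differed from control wells by over 3 SD, either direction, in both duplicate plates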
TRPC4 spec: selectivity of TRPC6 inhibitors: effect on mouse TRPC4. shares compounds with TRPC6 inh. actives 61% (n = 920). AID 2777. HEK293 TRPC4/mu-opioid, membrane potential fluorescence. activity change, negative = inhibition, % at 10 µM;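 active = rise or fall in signal beyond 3 SD of buffer-only wells in both replicate plates, either sign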;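 note: integrated kinetic ratio of fluorescence range over baseline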
HEK293 MPD ctr 2-1: parental HEK293 nonspecific activity of TRPC6 inhibitors, second screen; shares compounds with TRPC6 inh; parental HEK293 membrane potential dye fluorescence; maximal acetylcholine challenge after compound addition; signal change vs control, % at 10 µM; actives 31% (n = 920);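 active = membrane potential signal moving either way by over 3 SD of the maximum-effect control, in both duplicate plates, meaning non-specific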
HEK293 MPD ctr-1: checks TRPC6 inhibitor effects in parental HEK293 cells; shares compounds with TRPC6 inh; parental HEK293 membrane potential dye fluorescence; membrane potential signal change, % at 10 µM; actives 60% (n = 920);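 active = membrane potential signal shifting up or down by more than 3 SD of buffer-only wells, on both duplicate plates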
HEK293 MPD ctr-2: checks TRPC6 modulator effects in parental HEK293 cells; AID 488924; membrane potential signal change, % at 10 µM; actives 51% (n = 2,400); shares compounds with TRPC6 inh; membrane potential dye fluorescence;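 active = membrane potential signal moves up or down beyond 5 SD from buffer-only wells, on both duplicate plates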
HEK293 MPD ctr 2-2: second counter-screen for TRPC6 modulators: effect in parental HEK293 cells; actives 14% (n = 2,400); shares compounds with TRPC6 inh; inhibition, % at 10 µM; membrane potential dye fluorescence; after compound, maximal acetylcholine stimulation;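 active = membrane potential signal drops by more than 5 SD from the mean control signal, in both duplicate plates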;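 note: plate controls were acetylcholine ECmax control wells for no effect and buffer only wells for full effect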
TRPC4/MOR mod: selectivity of TRPC6 modulators against mouse TRPC4; shares compounds with TRPC6 inh; percent change from control (negative = decrease, positive = increase), % at 10 µM; actives 69% (n = 2,400); HEK293 TRPC4/mu-opioid, membrane potential fluorescence; AID 488927;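 active = membrane potential signal moved up or down beyond 5 SD of buffer control wells, in both duplicate plates, actives on both sides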;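 note: plate controls were assay buffer wells for no effect and DAMGO maximal-effect wells for full effect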
TRPC4 ctr inh 2: second check of whether TRPC6 modulators also affect mouse TRPC4 | inhibition, % at 10 µM | HEK293 TRPC4/mu-opioid, membrane potential dye fluorescence; stimulated with maximal-effect DAMGO | shares compounds with TRPC6 inh | actives 55% (n = 2,400);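 active = drop in membrane potential signal beyond 5 SD of the control wells in both duplicate plates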;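 note: TRPC4 counter screen for TRPC6 hits run under conditions tuned for TRPC6 not TRPC4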
TRPC6 inh conf: mouse TRPC6 inhibitor confirmation; HEK293-TRPC6, membrane potential dye, ACh-evoked depolarization; shares compounds with TRPC6 inh; actives 43% (n = 3,300); inhibition, % at 10 µM;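 active = fluorescence ratio falls more than 5 SD below the full-stimulation control mean, in both duplicate runs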;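 note: integrated fluorescence ratio of peak minus minimum over baseline after agonist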
TRPC6 act conf: mouse TRPC6 activator confirmation; HEK293-TRPC6 membrane potential dye fluorescence, FDSS; AID 488961; activation, % at 10 µM; shares compounds with TRPC6 inh; actives 11% (n = 2,800);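 active = ratio signal rise beyond 5 SD above unstimulated control wells' mean, seen in both duplicate runs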;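 note: plate controls were buffer EC0 wells for no effect and acetylcholine ECmax response for full effect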
An asterisk follows results filed as active; i = inactive; · = not tested or not shown.

SMILES	TRPC4 block	TRPC6 act	TRPC6 inh	TRPC4 PAM	TRPC4 act	TRPC4 sel inh 2	TRPC4 spec	HEK293 MPD ctr 2-1	HEK293 MPD ctr-1	HEK293 MPD ctr-2	HEK293 MPD ctr 2-2	TRPC4/MOR mod	TRPC4 ctr inh 2	TRPC6 inh conf	TRPC6 act conf
CCCOc1ccc(N2C(=O)CC(N3CCN(c4nc5ccccc5s4)CC3)C2=O)cc1 (stereo not given)	i	i	i	i	i	·	·	·	·	·	·	·	·	·	·
CC(C)[C@H](Nc1nc(-c2ccccc2)nc2c1oc1ccccc12)C(=O)O	i	i	i	i	i	·	·	·	·	·	·	·	·	·	·
O=C(NCc1ccco1)c1ccc2ccccc2n1	i	i	-5.1*	i	i	·	·	·	·	i	i	i	i	44%*	·
CCOC(=O)c1[nH]c2ccccc2c1CCCN1C(=O)c2ccccc2C1=O	i	i	-6.9*	i	i	i	i	i	i	·	·	·	·	i	i
CCCCN(C)C(=O)Cn1nc(Cc2ccncc2)c2ccccc2c1=O	i	i	i	i	i	·	·	·	·	·	·	·	·	·	·
Cc1cc(OCC(=O)NNC(=S)NC(=O)c2ccc(Br)o2)ccc1Cl	i	i	i	16*	i	·	·	·	·	·	·	·	·	·	·
CC(C)(O)C#Cc1ccc(CN2CCN(C3CCCCC3)C(CCO)C2)s1 (stereo not given)	i	i	-7.4*	i	i	i	i	i	i	·	·	·	·	i	i
CCN1CCN(C(=O)c2ccc(C)c(S(=O)(=O)Nc3cccc(C)c3)c2)CC1	i	i	-5.8*	i	i	·	·	·	·	i	i	i	i	i	i
CC(=O)c1ccc(Nc2cc(C)nc3c(C)cc(C)cc23)cc1	-6*	i	-6.9*	i	i	i	-21%*	i	-327%*	·	·	·	·	i	i
CCCCC[n+]1cccc2c3ccccc3ccc21	i	i	-9.2*	i	i	·	·	·	·	-238%*	i	-39%*	66%*	58%*	i
COC(=O)c1ccc(N2CCN(C)CC2)c(NC(=O)c2cccnc2)c1	i	i	-8.5*	i	50*	·	·	·	·	-444%*	84%*	-76%*	56%*	55%*	i
CC(Nc1cc(N2CCNCC2)ccc1[N+](=O)[O-])c1ccccc1 (stereo not given)	i	i	-7.1*	i	75*	72%*	i	i	-182%*	·	·	·	·	i	i
CCOc1ccc(S(=O)(=O)N2CCCC(C(=O)N3CCOCC3)C2)cc1Cl (stereo not given)	i	i	i	i	i	·	·	·	·	·	·	·	·	·	·
Cc1ccc(S(=O)(=O)N2CCC(=O)N(CCOC(=O)Nc3cc(C)cc(C)c3)CC2)cc1	i	14*	-8.3*	i	i	·	·	·	·	i	i	12%*	i	90%*	142%*
CCCCCOc1ccc(C(=O)CCC(=O)Nc2ccc(NC(C)=O)cc2)cc1	i	i	i	i	i	·	·	·	·	·	·	·	·	·	·
Cc1ccc(Cn2c(=N)c(C(=O)NCCN3CCOCC3)cc3c(=O)n4ccccc4nc32)cc1	i	i	-6.6*	19*	i	·	·	·	·	-70%*	98%*	-14%*	47%*	40%*	i
CCc1cc2c(-c3ccccc3)cc(=O)oc2c(CN2CCOCC2)c1O	i	i	-5.1*	i	i	·	·	·	·	i	i	14%*	i	50%*	·
O=C(CCOc1ccccc1)OCC(=O)c1cc2ccccc2o1	i	i	-9.3*	i	i	i	i	i	i	·	·	·	·	i	i
Cc1cc(NC(=O)CSc2ccccn2)cc(NC(=O)CSc2ccccn2)c1	i	i	i	i	i	·	·	·	·	·	·	·	·	·	·
CN1CCN(C2=Nc3c(Cl)cc(Cl)c4cccc2c34)CC1	i	i	i	i	i	·	·	·	·	·	·	·	·	·	·
O=C(NC(Cc1ccccc1)C(=O)O)NC12CC3CC(CC(C3)C1)C2 (stereo not given)	i	i	i	i	i	·	·	·	·	·	·	·	·	·	·
CCOC(=O)C1(C)NC(c2ccco2)C2C(=O)N(CC)C(=O)C21 (stereo not given)	i	i	i	i	i	·	·	·	·	·	·	·	·	·	·
CCOC(=O)N1CCN(C(=O)C2CCC(=O)N(Cc3ccc(Cl)cc3)C2)CC1 (stereo not given)	i	i	i	i	i	·	·	·	·	·	·	·	·	·	·
CCOC(=O)N1CCN(Cc2nc(-c3ccc(Cl)cc3)no2)CC1	i	i	-8.9*	i	i	i	i	i	i	·	·	·	·	i	·
CCN(CC)CC(=O)Nc1c2c(nc3ccccc13)N(C)CC2	i	i	-7.5*	i	i	·	·	·	·	-213%*	i	-30%*	54%*	48%*	i
C/C=C/c1ccc(OCC(=O)N(CCOC)c2c(N)n(CCCC)c(=O)[nH]c2=O)c(OC)c1	i	i	i	i	i	·	·	·	·	·	·	·	·	·	·
CS(=O)(=O)N(CC(=O)N1CCN(c2ccccc2)CC1)Cc1ccc(Cl)cc1	i	i	-5.6*	i	i	·	·	·	·	i	i	13%*	i	i	i
